L major viab = Leishmania major promastigote growth inhibition, primary screen; inhibition, % at 10 µM; Leishmania major promastigotes, resazurin fluorescence viability; 200,000 compounds, 9% hits; AID 1063, 2008; in the data active means inhibition above about 50%;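 further: promastigotes grown with compound for 44 hours at 28 °C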
PMI activator = activators of human PMI, primary screen, biochemical, fluorescence intensity, near-Km mannose 6-phosphate; activation factor at 20 µM; AID 1214, 2008; Mannose-6-phosphate isomerase (Homo sapiens), P34949; purified human PMI, coupled resazurin fluorescence, 20 min; stronger effect = higher value; 1 = vehicle control, 0 substrate-free wells; 190,000 compounds, 0.005% hits;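 active means activation factor of 2 or more at 20 µM, relative to plate controls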
PMI act hi M6P = human PMI activators, high substrate, primary screen, biochemical, fluorescence intensity, near-saturating mannose 6-phosphate. activation factor at 20 µM. Mannose-6-phosphate isomerase (Homo sapiens), P34949. coupled PMI enzyme assay, resazurin fluorescence, 20 min; stronger effect = higher value; 1 = untreated enzyme, 0 = substrate-free blank. 190,000 compounds, 0.34% hits;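 active means activation factor of 2 or more at 20 µM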
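Material: human phosphomannose isomerase with PGI, G6PDH, diaphorase coupling enzymes. Quantity: 15 ng/mL PMI. Medium: HEPES pH 7.4 buffer with MgCl2 and Tween-20. Reagent: Near-saturating mannose-6-phosphate, 1.0 mM. Compound: 20 µM single dose. Times: enzyme reaction with compound 20 min at room temperature. Detection: resorufin fluorescence at Ex 544/Em 590 nm.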
m-calpain inh = inhibitors of pig calpain II, primary screen, biochemical, fluorogenic peptide substrate, 1536-well; purified calpain II, 30 min; inhibition, % at 16 µM; 220,000 compounds, 0.37% hits; AID 1236, 2008;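 active means inhibition above about 50%, limit read from the data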
Rad51 HR inh = human RAD51 strand exchange inhibitors, primary screen, biochemical, fluorescence | DNA repair protein RAD51 homolog 1 (Homo sapiens), Q06609 | hRad51 DNA strand exchange, fluorescence dequenching | inhibition, % at 10 µM | 200,000 compounds, 0.085% hits | AID 1385, 2008;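 active means inhibition above 40% at the single screening dose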;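 further: 0% = DMSO control wells and 100% = blanks with heterologous ssDNA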
Target sequence (Q06609 whole entry, looked up): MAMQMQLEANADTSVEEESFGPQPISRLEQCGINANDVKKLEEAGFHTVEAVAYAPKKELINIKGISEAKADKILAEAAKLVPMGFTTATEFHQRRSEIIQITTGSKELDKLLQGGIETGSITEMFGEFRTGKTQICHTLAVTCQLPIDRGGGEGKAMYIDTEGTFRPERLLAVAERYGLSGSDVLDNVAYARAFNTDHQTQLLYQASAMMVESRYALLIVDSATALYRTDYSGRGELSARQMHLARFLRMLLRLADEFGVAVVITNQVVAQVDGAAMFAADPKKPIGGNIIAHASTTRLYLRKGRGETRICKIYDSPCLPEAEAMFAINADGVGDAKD
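material = hRad51 filaments on single-stranded DNA | reagent = Donor/quencher-labelled 47-bp dsDNA substrate | compound = 10 µM final, single point | schedule = strand-exchange reaction 15 min at room temperature | measured by = fluorescein emission 520 nm, excitation 485 nm | read-out basis = % inhibition versus plate control and blank means | benchmarks = plate controls and plate blanks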
WT yeast gro inh = growth inhibition of WT strain, primary screen, mitochondrial fusion inhibitor project, WT and mutant strains, chemical genetic. AID 1362, 2008. mitochondrial fusion phenotypic screen. inhibition, % at 10 µM. 190,000 compounds, 2.1% hits; in the data active means inhibition above about 58%; tested in S. cerevisiae
* = called active by the depositor. Sampled rows, rich in hits. Any-hit rate of the full collection: about 9.8%.

For CCOC(=O)C1CCN(Cc2ccc(F)cc2F)CC1 the results were L major viab 89*, PMI activator 0.9, PMI act hi M6P 0.9, m-calpain inh -38, Rad51 HR inh -24 and WT yeast gro inh 0.
`O=C(O)c1cc(NS(=O)(=O)c2ccc(N3CCOCC3)c([N+](=O)[O-])c2)cc(C(=O)O)c1` gave L major viab 44, PMI activator 0.9, PMI act hi M6P 1, m-calpain inh 23, Rad51 HR inh 0 and WT yeast gro inh 4.
Screening Cc1cc(C)cc(NC(=S)NC2CC3CCCC(C2)N3C2CC2)c1 (stereo not drawn) returned L major viab 55*, PMI activator 0.9, PMI act hi M6P 0.9, m-calpain inh -29, Rad51 HR inh 5 and WT yeast gro inh -3.
CCOC(=O)c1c(NC(=O)C(C)N2CCN(C(=O)c3ccco3)CC2)sc2c1CCCC2 (stereo not drawn) was read as L major viab 40, PMI activator 1, PMI act hi M6P 1.1, m-calpain inh 32 and WT yeast gro inh 70*.
For C=CCn1c(=N)n(CC(=O)OC)c2ccccc21 the results were L major viab -3, PMI activator 1, PMI act hi M6P 1, m-calpain inh -4, Rad51 HR inh -5 and WT yeast gro inh -6.
`CCN(Cc1ccccc1)S(=O)(=O)c1cc(C(=O)NC(C)C2CC3CCC2C3)ccc1OC` (stereo not drawn) gave L major viab 84*, PMI activator 0.9, PMI act hi M6P 1, m-calpain inh 5 and WT yeast gro inh -28.
`COc1ccc(C(NC(=O)N2CC(C)OC(C)C2)C(Cl)(Cl)Cl)cc1F` (stereo not drawn) gave L major viab 6, PMI activator 0.9, PMI act hi M6P 0.9, m-calpain inh 11, Rad51 HR inh -5 and WT yeast gro inh -8.
Screening c1ccc2[nH]c3cc4ncnc4cc3nc2c1 returned L major viab 99*, PMI activator 1.5, PMI act hi M6P 1.2, m-calpain inh -22, Rad51 HR inh -133 and WT yeast gro inh -9.
`Cc1cc(Nc2cnc3ccccc3n2)n(-c2ccccc2)n1` gave L major viab 67*, PMI activator 1, PMI act hi M6P 1, m-calpain inh 1, Rad51 HR inh -1 and WT yeast gro inh 5.
Screening O=C(C(=O)N1CCN(c2cccc(Cl)c2)CC1)N1CCCCC1 returned L major viab 6, PMI activator 0.9, PMI act hi M6P 0.9, m-calpain inh 31, Rad51 HR inh -25 and WT yeast gro inh 3.
Cc1ccc(CN2CCN(Cc3ccc(Oc4ncccn4)cc3)CC2CCO)cc1 (stereo not drawn) was read as L major viab -7, PMI activator 0.9, PMI act hi M6P 0.9, m-calpain inh -31, Rad51 HR inh 1 and WT yeast gro inh -12.
Screening Fc1ccc(C2CC(c3cccs3)=NN2C(=S)Nc2ccccc2)cc1 (stereo not drawn) returned L major viab 53*, PMI activator 0.9, PMI act hi M6P 1, m-calpain inh -34, Rad51 HR inh 0 and WT yeast gro inh 20.
`COc1ccc(N(CC(=O)Nc2nccs2)S(=O)(=O)c2c(C)[nH]c(=O)[nH]c2=O)cc1` gave L major viab -4, PMI activator 1.1, PMI act hi M6P 1.1, m-calpain inh 9, Rad51 HR inh -4 and WT yeast gro inh -9.
Screening Cc1onc(-c2ccccc2)c1NC(=O)N(CCC#N)Cc1ccccc1 returned m-calpain inh -9 and Rad51 HR inh 19.
For O=C(Nc1nnc(Cc2ccccc2)s1)c1ccco1 the results were L major viab -8, PMI activator 1, PMI act hi M6P 1, m-calpain inh 10, Rad51 HR inh -3 and WT yeast gro inh -6.
For Cc1cc(C(=O)NCCCn2ccnc2)sc1-c1ccccc1 the results were L major viab 99*, PMI activator 1, PMI act hi M6P 1, m-calpain inh -7, Rad51 HR inh 5 and WT yeast gro inh 14.
For CN(C)/C=C/C(=O)c1ccc(Br)s1 the results were L major viab -1, PMI activator 0.9, PMI act hi M6P 0.9, m-calpain inh 34, Rad51 HR inh -6 and WT yeast gro inh -8.
`O=C(N/N=C/c1ccccc1O)C(=O)Nc1ccccn1` gave L major viab 36, PMI activator 1.1, PMI act hi M6P 1.3, m-calpain inh -22, Rad51 HR inh -5 and WT yeast gro inh -6.
`O=C(Cn1nnc(-c2ccc(CN3CCOCC3)cc2)n1)N(c1ccccc1)c1ccccc1` gave L major viab 70*, PMI activator 0.9, PMI act hi M6P 0.9, m-calpain inh -30, Rad51 HR inh -2 and WT yeast gro inh 2.
CCOC(=O)c1ccc(NS(=O)(=O)N2CCCCCC2)cc1 was read as L major viab 95*, PMI activator 0.9, PMI act hi M6P 0.9, m-calpain inh 33, Rad51 HR inh 0 and WT yeast gro inh 8.
`COc1ccc(/C(O)=C/c2nc3ccc(C(=O)NCCc4cccc(C)c4)cc3[nH]c2=O)cc1OC` gave L major viab 1, PMI activator 1, PMI act hi M6P 1, m-calpain inh -108, Rad51 HR inh -73 and WT yeast gro inh 13.
`COc1ccc(CCC(=O)N/N=C\c2cccs2)cc1` gave L major viab 3, PMI activator 1, PMI act hi M6P 0.9, m-calpain inh 3 and WT yeast gro inh 6.
Cc1onc(-c2ccccc2Cl)c1C(=O)Nc1cccc(-c2nc3ncccn3c2C)c1 was read as L major viab 14, PMI activator 1, PMI act hi M6P 1.1, m-calpain inh -496 and WT yeast gro inh -12.
COC(=O)NC(=C(Cl)Cl)S(=O)(=O)c1ccccc1 was read as L major viab 97*, PMI activator 1, PMI act hi M6P 1.1, m-calpain inh 14, Rad51 HR inh 5 and WT yeast gro inh -16.
Screening Cc1ccc(-c2cn(-c3ccccc3)c(SCC(=O)NC3CCS(=O)(=O)C3)n2)cc1C (stereo not drawn) returned L major viab 86*, PMI activator 0.9, PMI act hi M6P 1, m-calpain inh 10, Rad51 HR inh 18 and WT yeast gro inh -19.
For COc1ccc(C(=O)N2CCOC2CNC(=O)C(=O)NCc2ccc(Cl)cc2)cc1 (stereo not drawn) the results were L major viab -2, PMI activator 1, PMI act hi M6P 1, m-calpain inh -18, Rad51 HR inh -4 and WT yeast gro inh 0.
`CC(C)(C)c1ccc(CN2N=C(/C=C/c3ccccc3)CCC2=O)cc1` gave L major viab 1, PMI activator 0.9, PMI act hi M6P 0.9, m-calpain inh 11, Rad51 HR inh 37 and WT yeast gro inh 72*.

Screening data as filed in PubChem BioAssay.
